Assay outcomes (PubChem BioAssay)
ARFGAP1 inhibitor: inhibitors of rat ARFGAP1; Arfgap1-stimulated ARF1 GTP hydrolysis, GDP FP detection; AID 651572; actives 0.26% (n = 360,000); inhibition, % at 16.5 µM;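 active means inhibition above a per-plate limit, mean inhibition of low control wells plus 3 SD, cut at about 25% in these data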
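Replicates: Single well per compound | Assay system: Truncated rat Arfgap1 GAP domain | Control set: No-Arfgap1 wells (100%) versus DMSO full-reaction wells (0%) | Times: Enzyme reaction 120 min at 25 °C after 20 min preincubation | Reagent: Human ARF1(Δ1-17)-GTP substrate | Measured by: Tracer-displacement fluorescence polarization with EDTA stop, 620/688 nm | Measure: Percent inhibition of Arfgap1-stimulated GTP hydrolysis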
ASAP1 GAP inh: inhibitors of human ASAP1 ArfGAP activity | Q9ULH1 | ASAP1-stimulated ARF1 GTP hydrolysis, GDP FP detection | inhibition, % at 16.5 µM | actives 0.19% (n = 360,000) | AID 624377; in the data active means inhibition above about 25%
Target sequence (Q9ULH1 325-724 limits assumed): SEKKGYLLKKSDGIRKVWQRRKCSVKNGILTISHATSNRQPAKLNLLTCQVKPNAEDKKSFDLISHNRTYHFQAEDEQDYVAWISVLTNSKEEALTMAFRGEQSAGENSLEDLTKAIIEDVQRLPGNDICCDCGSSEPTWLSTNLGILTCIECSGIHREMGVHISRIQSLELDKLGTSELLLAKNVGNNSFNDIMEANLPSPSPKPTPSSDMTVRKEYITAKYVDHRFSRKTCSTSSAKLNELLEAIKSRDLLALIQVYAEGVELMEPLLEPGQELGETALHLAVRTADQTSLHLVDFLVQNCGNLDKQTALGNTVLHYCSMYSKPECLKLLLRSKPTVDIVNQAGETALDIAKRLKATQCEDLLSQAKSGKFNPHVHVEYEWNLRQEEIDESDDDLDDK
rCAG binder: molecules binding r(CAG) RNA repeats; r(CAG) RNA repeat, TO-PRO-1 dye displacement fluorescence; inhibition, % at 3 µM; actives 1.3% (n = 370,000);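 active means inhibition above the plate cutoff, the mean of all test compounds on that plate plus 3 SD, cut at about 35% in these data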;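 further: higher means more dye released from RNA so lower well fluorescence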
NadD block: blocks S. aureus nicotinate mononucleotide adenylyltransferase; purified NadD enzyme, colorimetric absorbance read-out; inhibition, % at 20 µM; actives 0.78% (n = 360,000); AID 602399; in the data active means inhibition above about 26%
rCAG bind conf: r(CAG) RNA repeat binding, confirmation; AID 652065; inhibition, % at 3 µM; actives 70% (n = 4,300); shares compounds with rCAG binder; TO-PRO-1 dye displacement fluorescence;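 active means inhibition above a per-plate cutoff, the mean inhibition of sample wells plus 3 SD, cut at about 35% in these data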;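 further: loss of TO-PRO-1 fluorescence as compound displaces dye from 1x1 AA loop RNA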
DNA CAG counter: DNA CAG dye complex inhibition counter-screen. shares compounds with rCAG binder. d(CAG) DNA oligo TO-PRO-1 dye displacement, fluorescence. inhibition, % at 3 µM. actives 94% (n = 4,300);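 active means inhibition above its plate's cutoff, the mean test-well inhibition plus 3 SD, cut at about 4.8% in these data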;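 further: hits displace the dye from DNA and so lower well fluorescence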
Of the large screens only hits and unclear results are named; the others gave an inactive call (follow-up assays come after a bar, where shown). A selection: hits, their analogues and other compounds. The true share with any hit is near 2.2%.

O=c1ccc(=O)n(-c2ccccc2)[nH]1	none
Cc1ccccc1-c1ccc2c(c1)[C@@H]1C[C@H]3[C@@H](CN1CC2)[C@H](C)OC(C1CCCCC1)N3C (stereo partly drawn)	none (no result: NadD block)
CC(C)(C)c1ccc(/C=C2\Oc3cc(O)ccc3C2=O)cc1	rCAG binder 58 | rCAG bind conf 50 | DNA CAG counter 16
CC(C)CNC(=O)OCc1cn(Cc2ccccc2C(F)(F)F)nn1	none (no result: ARFGAP1 inhibitor, ASAP1 GAP inh, NadD block)
COc1cc(/C=C2\C(=N)N3N=C(S(C)(=O)=O)SC3=NC2=O)cc(OC)c1OCCOc1ccc(C)cc1	rCAG binder 57.1, NadD block 30.3 | rCAG bind conf 88.2 | DNA CAG counter 57.5
CCCCCCCC(=O)N1c2ccccc2NC(=O)C1CC(=O)Nc1ccc(C(=O)O)cc1 (stereo not drawn)	none
Cc1ccc([C@@H]2CC=C(C(=O)O)[C@H](c3ccc(C(C)(C)C)cc3)N2S(=O)(=O)c2ccc(C)cc2)cc1	rCAG binder 90.3 | rCAG bind conf 83.8 | DNA CAG counter 47.9
Cc1ccc([C@@H]2CC=C(C(=O)O)[C@H](c3ccccc3F)N2S(=O)(=O)c2ccc(C)cc2)cc1	rCAG binder 61.0 | rCAG bind conf 55.3 | DNA CAG counter 20.6
COc1cc(/C=C/C(=O)O)ccc1OS(=O)(=O)c1c(C)c(C)cc(C)c1C	rCAG binder 56 | rCAG bind conf 56 | DNA CAG counter 16
O=C1C(c2cc(=O)c3ccccc3[nH]2)=C(O)c2ccccc21	rCAG binder 63 | rCAG bind conf 36 | DNA CAG counter 8.5
O=C(O)c1cccc2c1C(=O)c1ccc(-c3ccc(OC(F)(F)F)cc3)cc1S2(=O)=O	rCAG binder 69 | rCAG bind conf 60 | DNA CAG counter 16
CCc1nc2c(OCCOc3ccc(F)cc3)cccn2c1N(C)C(=O)c1ccco1	none
Cc1ccc(S(=O)(=O)Oc2ccc(/C=C3\C(=N)N4N=C(S(C)(=O)=O)SC4=NC3=O)cc2)cc1	rCAG binder 63.1, NadD block 34.1 | rCAG bind conf 88.2 | DNA CAG counter 66.3
COC(=O)CSc1nc2nc(-c3cccs3)cc(C(F)(F)F)c2c(=O)[nH]1	none
Cc1cccc(C)c1-n1nnnc1C1(C)CCC(=O)N1CCCN1CCOCC1 (stereo not drawn)	none
Cc1c(COC(=O)NC(C)C)c(COC(=O)NC(C)C)c2n1CS(=O)(=O)C2	none (no result: NadD block)
Cc1cccn2c(=O)c3cc(S(=O)(=O)c4ccccc4)c(=N)n(Cc4ccco4)c3nc12	none
COC(=O)CCC(C)C1CCC2C3CCC4CC(O)CCC4(C)C3=CC(=O)C12C (stereo not drawn)	none
O=C(CN1C(=O)S/C(=C\c2cccs2)C1=O)Nc1ccc(O)c(C(=O)O)c1	rCAG binder 52.3 | rCAG bind conf 37.4 | DNA CAG counter 10.1
CCc1ccc([C@@H]2CC=C(C(=O)O)[C@H](c3ccc(C(C)(C)C)cc3)N2S(=O)(=O)c2ccc(C)cc2)cc1	rCAG binder 91.7 | rCAG bind conf 85.4 | DNA CAG counter 52.9
COC(=O)C1CN(Cc2cn(Cc3ccc(Cl)cc3)nn2)CCS(=O)(=O)N1Cc1ccccc1 (stereo not drawn)	none (no result: ARFGAP1 inhibitor, ASAP1 GAP inh, NadD block)
CCc1ccccc1-c1cc(C(C)=O)c2n(c1=O)CCC2	none (no result: ARFGAP1 inhibitor, ASAP1 GAP inh, NadD block)
O=C(O)CC/C(=N\Nc1ccc(S(=O)(=O)N2CCCC2)cc1[N+](=O)[O-])c1cccs1	rCAG binder 71.5 | rCAG bind conf 59.8 | DNA CAG counter 22.1
O=C(O)Cn1cc(/C=c2/sc3nc4ccccc4n3c2=O)c2ccccc21	rCAG binder 52 | rCAG bind conf 90 | DNA CAG counter 73
COc1ccc(CCNC(=O)Nc2ccc3c(c2)[C@@]2(CC(=O)N(CC(C)C)C2c2ccccc2)C(=O)N3C)cc1OC (stereo partly drawn)	none (no result: ARFGAP1 inhibitor, ASAP1 GAP inh, NadD block)
CCNC(=S)NNC(=O)c1cc(-c2cccc(C)c2)nc2ccccc12	rCAG binder 43 | rCAG bind conf 40 | DNA CAG counter 12
COc1cc2c(cc1NC(=O)CCC(=O)O)oc1ccccc12	none
O=C(N/N=C/c1cccc([N+](=O)[O-])c1)c1nc2ccccc2c(=O)[nH]1	none
CC1CCC(NC(=O)c2ccc3c(c2)OCO3)CC1 (stereo not drawn)	none
